Test results: PubChem BioAssay
The source made the active and inactive calls. Rule as the data show it, unless noted: active = inhibition above about 30%; inactive = the rest.

Experiments:
[1] = reducers of endogenous Her2 protein level, primary screen, SKBR3 breast tumor cells, AlphaScreen, ATP viability (AID 461;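 active = Her2 level under about 52% in both replicate screens, with viability over 70% of control, limit read from the data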;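 as to Her2 level: lower value means less Her2 protein in the cells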;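 as to viability: percent of carrier control wells set as 100% viability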); details: 18-24 h, measured here: SKBR3 viability, ATP luminescence, at 10 µM
[2] = target: Receptor tyrosine-protein kinase erbB-2 (Homo sapiens) (UniProt P04626); assay: as above; details: 18-24 h, at 10 µM, stronger effect = lower value
Receptor tyrosine-protein kinase erbB-2 (Homo sapiens), sequence (P04626 whole entry, looked up): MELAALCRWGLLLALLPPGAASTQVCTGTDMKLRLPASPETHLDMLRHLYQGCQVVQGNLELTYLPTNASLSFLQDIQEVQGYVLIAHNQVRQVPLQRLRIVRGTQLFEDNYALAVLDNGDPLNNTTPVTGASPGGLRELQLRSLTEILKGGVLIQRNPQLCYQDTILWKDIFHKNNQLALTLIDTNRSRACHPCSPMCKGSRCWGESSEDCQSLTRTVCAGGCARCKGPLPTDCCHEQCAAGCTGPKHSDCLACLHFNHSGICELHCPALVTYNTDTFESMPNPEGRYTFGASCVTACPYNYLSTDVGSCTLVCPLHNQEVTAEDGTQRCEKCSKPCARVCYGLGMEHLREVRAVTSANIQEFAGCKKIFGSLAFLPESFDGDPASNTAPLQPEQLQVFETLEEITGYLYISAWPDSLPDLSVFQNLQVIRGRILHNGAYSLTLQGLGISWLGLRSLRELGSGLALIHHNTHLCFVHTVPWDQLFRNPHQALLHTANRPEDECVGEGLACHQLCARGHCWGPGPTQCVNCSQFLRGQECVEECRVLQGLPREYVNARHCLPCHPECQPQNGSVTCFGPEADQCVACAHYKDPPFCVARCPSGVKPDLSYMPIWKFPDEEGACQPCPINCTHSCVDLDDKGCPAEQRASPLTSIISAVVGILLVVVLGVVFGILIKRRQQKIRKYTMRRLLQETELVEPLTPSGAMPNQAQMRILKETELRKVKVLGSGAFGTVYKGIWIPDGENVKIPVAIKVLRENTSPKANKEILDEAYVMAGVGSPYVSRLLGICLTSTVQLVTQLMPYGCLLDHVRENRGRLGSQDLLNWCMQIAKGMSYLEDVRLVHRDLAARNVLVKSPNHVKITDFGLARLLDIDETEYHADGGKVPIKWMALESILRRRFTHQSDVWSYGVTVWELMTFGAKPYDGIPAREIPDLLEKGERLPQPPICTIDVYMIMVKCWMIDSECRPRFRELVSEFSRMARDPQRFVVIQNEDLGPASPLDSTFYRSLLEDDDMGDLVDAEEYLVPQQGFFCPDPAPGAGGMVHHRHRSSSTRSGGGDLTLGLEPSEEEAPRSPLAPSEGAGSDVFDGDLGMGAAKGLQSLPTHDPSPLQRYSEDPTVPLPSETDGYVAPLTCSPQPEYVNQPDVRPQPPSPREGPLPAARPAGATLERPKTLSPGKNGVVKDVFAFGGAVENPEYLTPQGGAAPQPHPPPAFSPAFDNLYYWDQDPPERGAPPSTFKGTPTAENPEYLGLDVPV

[3] = SK-BR-3 cell growth inhibitors, pilot screen, 24 h, human (AID 572;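 active = viability at or below 10% of carrier control in both of two separate runs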;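 also: compound exposure lasted between 18 and 24 h rather than exactly 24 h; 100% = carrier-treated control wells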); details: SK-BR-3 viability, CellTiter-Glo luminescence, at 10 µM, stronger effect = lower value
[4] = HUVEC growth inhibition – cell-based, human, primary screen (AID 575;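 active = viability at or below 30% in both replicate assays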;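 also: 100% = median of untreated cell wells with 0.1% DMSO on each plate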); details: HUVEC proliferation, CellTiter-Glo luminescence, 72 h; at 10 µM; stronger effect = lower value
Summary of the method: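 System – primary HUVEC, no more than 12 passages · Medium – Low-serum (2% FBS) EBM, supplemented · Times – 72 h exposure, 37 °C, 5% CO2, 30 min RT equilibration · Measured by – luminescent ATP assay · Read-out – % viability relative to median vehicle-well signal on each plate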

[5] = growth inhibitors of H69AR lung tumor, primary screen, human, duplicate replicates (AID 580;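 active = viability at or under a set limit in both replicates, limit being median viability minus 3 SD, cut at about 48% in these data, passing the limit was not always enough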;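 also: 100% = mean luminescence of untreated wells and 0% = no signal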); details: H69AR lung tumor cells viability, ATP luminescence, 72 h; at 10 µM; stronger effect = lower value
[6] = reversal of MRP1-mediated doxorubicin resistance, pilot screen, H69AR cells, doxorubicin co-treatment (AID 601;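 active = viability loss from added drug above about 55%, and viability with drug at most 40%, in both replicates, limit read from the data, passing the limit was not always enough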); details: CellTiter-Glo, 72 h, at 10 µM; for differential viability (reversal): stronger effect = higher value
[7] = 384-well plate pilot, post-Golgi transport modulator project, inhibition of yeast transport mutant growth (AID 636; in the data active = inhibition above about 31%); details: absorbance 615 nm, about 18 h, stronger effect = higher value
[8] = growth suppression of yeast trafficking mutant, preliminary HTS, modulators of trafficking downstream of Golgi apparatus project, 1536-format plate, OD 615 nm (AID 637); details: yeast transport mutant growth, absorbance 615 nm, 18 h; stronger effect = higher value
[9] = H69AR cells + 2 uM doxorubicin, measured here: viability with 2 uM doxorubicin, stronger effect = lower value
[10] = H69AR cells, compound alone cytotoxicity

| Structure (SMILES) | viability [1] [%] | Her2 level [2] | viability [3] | viability [4] | viability [5] | differential viability (reversal) ([6]; H69AR cells + 2 uM doxorubicin) | viability [6, 9] [%] | viability [6, 10] [%] | inhibition [7] | inhibition [8] |
| --- | --- | --- | --- | --- | --- | --- | --- | --- | --- | --- |
| Cc1ccccc1-c1noc(N)c1C#N | 110 | 70.5% (inactive) | 110% (inactive) | 92.3% (inactive) | 90% (inactive) | 1.42% (inactive) | 88.6 | 90 | -5.68% (inactive) | 4% (inactive) |
| CC1Cc2cc(/C(O)=C3/C(=O)C(=O)N(CCN4CCOCC4)C3c3cccc(O)c3)ccc2O1 (stereo not given) | 98.5 | 120% (inactive) | 98.5% (inactive) | 98.9% (inactive) | 106% (inactive) | 2.56% (inactive) | 104 | 106 | 3.2% (inactive) | -5.32% (inactive) |
| COc1ccc(CC(=O)OCc2nnc(C3COc4ccccc4O3)o2)cc1OC (stereo not given) | 116 | 104% (inactive) | 116% (inactive) | 91.3% (inactive) | 104% (inactive) | 19.8% (inactive) | 83.7 | 104 | -2% (inactive) | -1.64% (inactive) |
| CCC(=O)N(CCCN(C)C)c1nc(-c2cc(OC)ccc2OC)cs1 | 93.5 | 87.5% (inactive) | 93.5% (inactive) | 78.2% (inactive) | 84.6% (inactive) | 11.2% (inactive) | 73.3 | 84.6 | -5.2% (inactive) | 5.08% (inactive) |
| O=c1c2c3c(sc2nc2sc(C4CC4)nn12)CCCC3 | 110 | 92.5% (inactive) | 110% (inactive) | 82.7% (inactive) | 79.7% (inactive) | -7.56% (inactive) | 87.2 | 79.7 | -0.39% (inactive) | 20.7% (inactive) |
| CCNC(=O)c1ccc(NS(=O)(=O)c2ccccc2)cc1 | 124 | 91% (inactive) | 124% (inactive) | 86.1% (inactive) | 90.5% (inactive) | -1.69% (inactive) | 92.2 | 90.5 | 0% (inactive) | 4.1% (inactive) |
| O=C(Nc1ccccc1)N(CCN1CCOCC1)Cc1ccccc1F | 106 | 103% (inactive) | 106% (inactive) | 92.2% (inactive) | 92.3% (inactive) | -16% (inactive) | 108 | 92.3 | 2.11% (inactive) | 1.64% (inactive) |
| Cc1nn(C)c(C)c1CNC(=O)c1cc2n(n1)C(C(F)(F)F)CC(c1cccs1)N2 (stereo not given) | 89.5 | 83% (inactive) | 89.5% (inactive) | 107% (inactive) | 112% (inactive) | 18.2% (inactive) | 93.9 | 112 | 0.41% (inactive) | 0.32% (inactive) |
| CCCCOC(=O)CNc1nnc(SCC(=O)OCC)[nH]c1=O | 114 | 87% (inactive) | 114% (inactive) | 74.8% (inactive) | 98.6% (inactive) | 11.7% (inactive) | 86.9 | 98.6 | -0.91% (inactive) | -3.81% (inactive) |
| COCC(=O)Nc1sc2c(c1C(=O)OC)C(C(=O)OC)CC2 (stereo not given) | 75.5 | 108% (inactive) | 75.5% (inactive) | 84.6% (inactive) | 101% (inactive) | 12.5% (inactive) | 88.6 | 101 | 3.16% (inactive) | 11.4% (inactive) |
| CCN(CC)c1ccc(NC(=O)c2[nH]c(C)c(C(C)=O)c2C)c(C)c1 | 92.5 | 91% (inactive) | 92.5% (inactive) | 93.1% (inactive) | 74.8% (inactive) | -1.04% (inactive) | 75.9 | 74.8 | -0.39% (inactive) | -8.06% (inactive) |
| CN(Cc1cccs1)C(=O)CCc1ccc(S(=O)(=O)N2CCOCC2)cc1 | 97.5 | 116% (inactive) | 97.5% (inactive) | 111% (inactive) | 87.4% (inactive) | -10.2% (inactive) | 97.6 | 87.4 | -5.06% (inactive) | -12.5% (inactive) |
| Cc1oc(C(=O)O)cc1CSCc1cc(C(=O)O)c(C)o1 | 104 | 94.5% (inactive) | 104% (inactive) | 92.9% (inactive) | 103% (inactive) | 1.31% (inactive) | 102 | 103 | -3.51% (inactive) | -1.48% (inactive) |
| O=C(CCn1nc(-c2ccccc2)ccc1=O)N1CCCC1 | 97 | 96% (inactive) | 97% (inactive) | 114% (inactive) | 94.4% (inactive) | -0.505% (inactive) | 94.9 | 94.4 | -4.74% (inactive) | 0.48% (inactive) |
| Cc1ccc(C(=O)CSc2nnc(-c3cccnc3)n2N)cc1 | 104 | 89.5% (inactive) | 104% (inactive) | 68.9% (inactive) | 28.2% (active) | -49.2% (inactive) | 77.4 | 28.2 | -0.93% (inactive) | 0.97% (inactive) |
| CCOC(=O)C1=C(C)N=c2s/c(=C\c3cccn3C)c(=O)n2C1c1cccc(OC)c1OC (stereo not given) | 89 | 87% (inactive) | 89% (inactive) | 75.7% (inactive) | 87.4% (inactive) | -1.62% (inactive) | 89 | 87.4 | -1.56% (inactive) | -2.13% (inactive) |
| CC(=O)Nc1cccc(NC(=O)c2oc3ccccc3c2C)c1 | 81.5 | 92.5% (inactive) | 81.5% (inactive) | 76.8% (inactive) | 68.9% (inactive) | -12.4% (inactive) | 81.3 | 68.9 | -4.8% (inactive) | -1.43% (inactive) |
| Cc1ccc(OC(=O)CCC(=O)OCCCC(F)(F)C(F)(F)F)cc1 | 102 | 104% (inactive) | 102% (inactive) | 91.2% (inactive) | 94.3% (inactive) | 3.79% (inactive) | 90.5 | 94.3 | -1.76% (inactive) | -1.64% (inactive) |
| CC(C)(CO)NC(=O)CCCOc1ccc(Cl)cc1Cl | 97 | 104% (inactive) | 97% (inactive) | 84.5% (inactive) | 98.1% (inactive) | 19% (inactive) | 79.2 | 98.1 | -0.26% (inactive) | 0.17% (inactive) |
| CCOC(=O)c1cccc(NC(=O)Cn2cnc3c2c(=O)n(C)c(=O)n3C)c1 | 104 | 91.5% (inactive) | 104% (inactive) | 102% (inactive) | 91.2% (inactive) | -6.33% (inactive) | 97.5 | 91.2 | -2.97% (inactive) | -9.33% (inactive) |
| O=C1CCCc2c1cc(C(=O)NCc1ccco1)c(=O)n2-c1ccc(Cl)cc1 | 88 | 110% (inactive) | 88% (inactive) | 80.8% (inactive) | 93.5% (inactive) | 13% (inactive) | 80.5 | 93.5 | -4.8% (inactive) | -3.39% (inactive) |
| CCNC(=O)CC1C(=O)N(c2ccccc2)C(=O)N1Cc1ccc(OC)cc1 (stereo not given) | 94.5 | 100% (inactive) | 94.5% (inactive) | 91.9% (inactive) | 94.8% (inactive) | 5.68% (inactive) | 89.1 | 94.8 | -3.68% (inactive) | -2.91% (inactive) |
| Cc1ccc(C(=O)N2CCCC(c3nc4c(nnn4Cc4ccccc4)c(=O)[nH]3)C2)cc1 (stereo not given) | 80.5 | 105% (inactive) | 80.5% (inactive) | 110% (inactive) | 83.4% (inactive) | 24.5% (inactive) | 58.9 | 83.4 | -3.08% (inactive) | 7.33% (inactive) |
| O=S(=O)(Nc1cccnc1)c1cc(Cl)ccc1Cl | 77.5 | 96% (inactive) | 77.5% (inactive) | 92.2% (inactive) | 82.8% (inactive) | -4.94% (inactive) | 87.7 | 82.8 | -1.03% (inactive) | -3% (inactive) |
| Cc1oc2nc(SCCCC(=O)NCCCO)nc(N)c2c1C | 91.5 | 85% (inactive) | 91.5% (inactive) | 103% (inactive) | 107% (inactive) | 7.75% (inactive) | 98.8 | 107 | -0.79% (inactive) | 4.75% (inactive) |
| Cc1nc2cccc(C(=O)NC3CCCCC3)c2o1 | 100 | 101% (inactive) | 100% (inactive) | 98.6% (inactive) | 93.1% (inactive) | 8.96% (inactive) | 84.2 | 93.1 | -3.73% (inactive) | 7.05% (inactive) |
| O=C(Cn1nnc(-c2ccncc2)n1)Nc1ccc2c(c1)CCC2 | 112 | 93.5% (inactive) | 112% (inactive) | 107% (inactive) | 110% (inactive) | 13.3% (inactive) | 96.4 | 110 | -6.45% (inactive) | 2.38% (inactive) |
| CCCCN(c1ccccc1)S(=O)(=O)c1ccc2c(c1)CCN2C(=O)CCC(=O)O | 116 | 100% (inactive) | 116% (inactive) | 93.8% (inactive) | 91.9% (inactive) | 1.98% (inactive) | 90 | 91.9 | -1.58% (inactive) | -6.73% (inactive) |
| CCC(=O)N1Cc2ccccc2-c2ccccc2C1=O | 102 | 91% (inactive) | 102% (inactive) | 80.1% (inactive) | 90% (inactive) | 4.75% (inactive) | 85.2 | 90 | -5.06% (inactive) | 4.76% (inactive) |
